# Data as given in ChEMBL document CHEMBL1142064, “Concentration-dependent effects of caspofungin on the metabolic activity of Aspergillus species” (2007).
# Key:
# Assay type in all cases: functional
# [1] = test system: Aspergillus fumigatus; assay: Antifungal activity against Aspergillus fumigatus after 48 hrs; details: read-out: MEC
# How it was run: (§1)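 Broth microdilution following CLSI M38-A in RPMI 1640 with l-glutamine, no bicarbonate, buffered to pH 7.0 with 0.165 M MOPS. Caspofungin twofold dilutions, 0.008 to 8 μg/ml final. Inoculum 2.5 × 10⁴ conidia/ml of clinical isolates. Incubation 37°C for 48 h. MEC read microscopically as the lowest concentration giving short, stubby, highly branched hyphae. Run in triplicate.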
# [2] = test system: Aspergillus terreus; assay: Antifungal activity against Aspergillus terreus after 48 hrs; details: read-out: MEC; how it was run: as §1
# [3] = test system: Aspergillus flavus; assay: Antifungal activity against Aspergillus flavus after 48 hrs; details: read-out: MEC; how it was run: as §1
# [4] = test system: Aspergillus fumigatus; assay: Metabolic activity of Aspergillus fumigatus at 0.5 ug/ml after 2 hrs by XTT assay relative to control
# How it was run: (§2)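 Wells from the 48 h caspofungin microdilution (0.008 to 8 μg/ml) were read right after microscopic MEC reading. XTT plus menadione was added to final 100 μg/ml XTT and 6.25 μM menadione, then incubated 2 h at 37°C and shaken. Absorbance read at 450 nm with 630 nm reference. Percent metabolic activity = background-subtracted drug well / background-subtracted drug-free control × 100. Triplicate.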
# [5] = test system: Aspergillus terreus; assay: Metabolic activity of Aspergillus terreus at 0.5 ug/ml after 2 hrs by XTT assay relative to control; how it was run: as §2
# [6] = test system: Aspergillus flavus; assay: Metabolic activity of Aspergillus flavus at 0.25 ug /ml using after 2 hrs by XTT assay relative to control; how it was run: as §2
# [7] = test system: Aspergillus fumigatus; assay: Metabolic activity of Aspergillus fumigatus by XTT assay relative to control; how it was run: as §2
# [8] = test system: Aspergillus terreus; assay: Metabolic activity of Aspergillus terreus by XTT assay relative to control; how it was run: as §2
# [9] = test system: Aspergillus fumigatus; assay: Metabolic activity of Aspergillus fumigatus at 0.75 ug/ml after 2 hrs by XTT assay relative to control; how it was run: as §2
# [10] = test system: Aspergillus terreus; assay: Metabolic activity of Aspergillus terreus at 1 ug/ml after 2 hrs by XTT assay relative to control; how it was run: as §2
# [11] = test system: Aspergillus flavus; assay: Metabolic activity of Aspergillus flavus at 2 ug /ml after 2 hrs by XTT assay relative to control; how it was run: as §2
# [12] = test system: Aspergillus fumigatus; assay: Metabolic activity of Aspergillus fumigatus at 8 ug/ml by XTT assay relative to control
# How it was run: (§3)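 Optimized XTT read-out (100 μg/ml XTT, 6.25 μM menadione, 2 h at 37°C) applied after 48 h caspofungin exposure. Percent metabolic activity in the 8 μg/ml well, calculated as background-corrected absorbance (450/630 nm) relative to the drug-free control. Compared within each species against the value at the concentration giving the lowest activity.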
# [13] = test system: Aspergillus terreus; assay: Metabolic activity of Aspergillus terreus at 8 ug/ml by XTT assay relative to control; how it was run: as §3
# [14] = test system: Aspergillus flavus; assay: Metabolic activity of Aspergillus flavus at 8 ug/ml by XTT assay relative to control; how it was run: as §3
# [15] = test system: Aspergillus fumigatus; assay: Metabolic activity of Aspergillus fumigatus determined as X-MEC relative to control
# How it was run: (§4)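 X-MEC: lowest caspofungin concentration whose percent metabolic activity (optimized XTT, 100 μg/ml XTT, 6.25 μM menadione, 2 h, after 48 h incubation) is at or below a species-specific cutoff. Cutoffs were tested in 5% steps around the species median activity at the microscopic MEC and chosen for best ±1 dilution agreement with the microscopic MEC.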
# [16] = test system: Aspergillus terreus; assay: Metabolic activity of Aspergillus terreus determined as X-MEC relative to control; how it was run: as §4
# [17] = test system: Aspergillus flavus; assay: Metabolic activity of Aspergillus flavus determined as X-MEC relative to control; how it was run: as §4
structure (smiles),measurement,setting,value
CC[C@H](C)C[C@H](C)CCCCCCCCC(=O)N[C@H]1C[C@@H](O)[C@@H](NCCN)NC(=O)[C@@H]2[C@@H](O)CCN2C(=O)[C@H]([C@H](O)CCN)NC(=O)[C@H]([C@H](O)[C@@H](O)c2ccc(O)cc2)NC(=O)[C@@H]2C[C@@H](O)CN2C(=O)[C@H]([C@@H](C)O)NC1=O [CASPOFUNGIN],minimal effective concentration,[1],0.5 µg/mL
same,minimal effective concentration,[2],0.5 µg/mL
same,minimal effective concentration,[3],0.25 µg/mL
same,Activity,[4],42%
same,Activity,[5],53%
same,Activity,[6],25%
same,MMC,[7],0.75 µg/mL
same,MMC,[8],1 µg/mL
same,Activity,[9],28%
same,Activity,[10],38%
same,Activity,[11],17%
same,Activity,[12],51%
same,Activity,[13],57%
same,Activity,[14],20%
same,Activity,[15],60%
same,Activity,[16],65%
same,Activity,[17],40%
